These results are taken from ChEMBL document CHEMBL3351669, “Oxidized derivatives of macroline, sarpagine, and pleiocarpamine alkaloids from Alstonia angustifolia” (J Nat Prod, 2014).

What all share (type): functional, cell-based
The subject of one assay is KB. As to the kind of experiment: Cytotoxicity against vincristine-sensitive human KB cells. The procedure, abridged: (§1)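 Alkaloids tested alone, without vincristine, in parallel on vincristine-sensitive KB and vincristine-resistant KB/VJ300 cells. IC50 determined, in μg/mL.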
Assay [1] can be described thus: Cytotoxicity against vincristine-resistant human KB/VJ300 cells. The procedure, abridged:
as §1

The nature of assay [2]: Cytotoxicity against multi-drug resistant human KB/VJ300 cells in presence of 0.1 ug/ml vincristine. In a few lines:
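Multidrug-resistance reversal test in vincristine-resistant KB/VJ300 cells. Test alkaloid is co-applied with vincristine at 0.1 μg/mL (0.12 μM). The IC50 of the test alkaloid is determined under this co-treatment, in μg/mL.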

pIC50: −log10 of the molar value.

On to `C/C=C1/CN2[C@H]3C[C@H]1C(CO)[C@@H]2C[C@]31Nc2ccccc2C1=O` (some centres not stated), for which the concentration for half-maximal inhibition (IC50) (with KB; in assay [1]) was above 25 µg/mL each time.
For `CC(=O)C1=COC[C@@H]2[C@H]1C[C@H]1c3c(c4ccccc4n3C)C[C@@H]2N1C` [ALSTONERINE], the IC50 (with KB; in assay [1]) was above 25 µg/mL in each case. In addition, the pIC50 in assay [2] was 5.00.
Take `C/C=C1/CN2CC[C@@]3(O)c4ccccc4N4[C@H](C(=O)OC)[C@H]1C[C@H]2[C@@H]43`: the concentration for half-maximal inhibition (IC50) (in the assay on KB; in assay [1]) was above 25 µg/mL throughout.
Take `CC1=C(C=O)[C@@H]2C[C@H]3c4[nH]c5ccccc5c4C[C@@H]([C@@H]2CO1)N3C`: the IC50 (in the assay with KB; in assay [1]) was above 25 µg/mL throughout.
For the compound `C/C=C1/CN2CC(=O)c3c4n(c5ccccc35)[C@H](C(=O)OC)[C@H]1C[C@@H]42`, the IC50 (with KB; in assay [1]) was above 25 µg/mL throughout.
On to `C/C=C1\C(=O)OC[C@H]2[C@@H]3Cc4c(n(C)c5ccc(OC)cc45)[C@H](C[C@@H]12)N3`, for which the IC50 (in the assay with KB; in assay [1]) was above 25 µg/mL each time. The negative-log IC50 (pIC50) in assay [2] was 4.40.
Consider `C[C@H](O)C[C@@H]1C[C@@H]2N[C@@H](C[C@@]23C(=O)N(C)c2ccccc23)[C@@H]1CO`, for which the IC50 (in the assay on KB; in assay [1]) was above 25 µg/mL each time.
Turning to `C[C@H](O)C[C@@H]1C[C@@H]2N[C@@H](C[C@@]23C(=O)Nc2ccccc23)[C@@H]1CO`, the IC50 (in the assay on KB; in assay [1]) was above 25 µg/mL each time.
Regarding `C[C@@H]1OC[C@@H]2[C@H]3C[C@H]4c5c(c6ccccc6n5C)C[C@@H]2N4[C@H](O)[C@H]31`, the IC50 (in the assay on KB; in assay [1]) was above 25 µg/mL throughout. Further, in assay [2], the pIC50 was 4.40.
On to `C[C@H](O)C[C@H]1C[C@@H]2N3COC[C@@H]1[C@@H]3CC21C(=O)N(C)c2ccccc21` (some centres not stated), for which the IC50 (with KB; in assay [1]) was above 25 µg/mL throughout.
On to `C/C=C1/CN2CC[C@]3(O)c4ccccc4N4[C@H](C(=O)OC)[C@H]1C[C@H]2[C@@H]43`, for which the IC50 (in the assay on KB; in assay [1]) was above 25 µg/mL each time.
`C/C=C1/CN2[C@H]3C[C@H]1C(CO)[C@@H]2Cc1c3[nH]c2ccccc12` (some centres not stated): the IC50 (with KB; in assay [1]) was above 25 µg/mL throughout.
On to `C[C@H]1OC[C@@H]2[C@H]3C[C@H]4c5c(c6ccccc6n5C)C[C@@H]2[N+]4(C)[C@H](O)[C@H]31`, for which the IC50 (with KB; in assay [1]) was above 25 µg/mL throughout.
On to `C/C=C1/CN2CCc3c4n(c5ccccc35)[C@H](C(=O)OC)[C@H]1C[C@@H]42`, for which the IC50 (in the assay with KB; in assay [1]) was above 25 µg/mL each time. Moreover, in assay [2], the negative-log IC50 (pIC50) was 4.40.
For `CN1[C@H]2C[C@H]3C(=O)OC[C@H]3[C@@H]1Cc1c2n(C)c2ccccc12`, the IC50 (in the assay on KB; in assay [1]) was above 25 µg/mL in each case.
Consider `CC(=O)C[C@@H]1C[C@H]2c3c(c4ccccc4n3C)C[C@@H]([C@@H]1CO)N2C`, for which the IC50 (in the assay on KB; in assay [1]) was above 25 µg/mL throughout.
Turning to `C[C@@H]1OC[C@@H]2[C@@H](C[C@H]3c4c(c5ccccc5n4C)C[C@@H]2N3C)[C@H]1CO` [MACROCARPINE B], the IC50 (with KB; in assay [1]) was above 25 µg/mL in each case.
On to `C[C@@H]1OC[C@@H]2[C@H]3C[C@@H]4N([C@H](O)C13)[C@H]2C[C@@]41C(=O)N(C)c2ccccc21`, for which the IC50 (with KB; in assay [1]) was above 25 µg/mL each time.
For the compound `CC(=O)C1=COC[C@@H]2[C@H]1C[C@H]1c3[nH]c4ccccc4c3C[C@@H]2N1C`, the IC50 (in the assay with KB; in assay [1]) was above 25 µg/mL each time.
With `CC(=O)C1=COC[C@H]2[C@@H]3C[C@]4(C(=O)N(C)c5ccccc54)[C@H](C[C@@H]12)N3`, the IC50 (with KB; in assay [1]) was above 25 µg/mL in each case.
Consider `CC(O)C[C@@H]1C[C@@H]2N3COC[C@H]1[C@@H]3C[C@]21C(=O)Nc2ccccc21` (some centres not stated), for which the IC50 (in the assay on KB; in assay [1]) was above 25 µg/mL in each case.
Consider `CC(O)C[C@@H]1C[C@@H]2N[C@@H](C[C@]23C(=O)N(C)c2ccccc23)[C@@H]1CO` (some centres not stated), for which the concentration for half-maximal inhibition (IC50) (with KB; in assay [1]) was above 25 µg/mL throughout.
Regarding `C[C@@H]1OC[C@@H]2[C@@H](C[C@@H]3N[C@H]2Cc2c3n(C)c3ccccc23)[C@@H]1CO`, the IC50 (in the assay on KB; in assay [1]) was above 25 µg/mL throughout.
Regarding `CC1=C(C=O)[C@@H]2C[C@H]3c4c(c5ccccc5n4C)C[C@@H]([C@@H]2CO1)N3C` [ALSTONERINAL], the IC50 (with KB; in assay [1]) was above 25 µg/mL in each case.
Take `CC(=O)C(CC(=O)O)[C@@H]1C[C@H]2c3c(c4ccccc4n3C)C[C@@H]([C@@H]1CO)N2C` (some centres not stated): the IC50 (in the assay with KB; in assay [1]) was above 25 µg/mL throughout.
As to `C[C@@H]1OC[C@@H]2[C@@H](C[C@H]3c4c(c5ccccc5n4C)C[C@@H]2N3C)[C@@H]1CO`, the IC50 (with KB; in assay [1]) was above 25 µg/mL each time.
For the compound `C[C@@H]1OC[C@@H]2[C@@H](C[C@H]3c4[nH]c5ccccc5c4C[C@@H]2N3C)[C@@H]1CO`, the IC50 (with KB; in assay [1]) was above 25 µg/mL in each case.
Consider `CC(=O)O[C@@H]1[C@@H]2[C@@H]3C[C@H]4c5c(c6ccccc6n5C)C[C@@H]([C@@H]3CO[C@H]2C)N14`, for which the half-inhibitory concentration (IC50) (with KB; in assay [1]) was above 25 µg/mL each time. Also, the pIC50 in assay [2] was 4.40.
Take `COc1ccc2c(c1)c1c(n2C)[C@@H]2C[C@H]3[C@@H](CO)[C@H](C)OC[C@H]3[C@H](C1)N2C`: the IC50 (with KB; in assay [1]) was above 25 µg/mL in each case.
In the case of `C[C@H](O)C1=CN2[C@H]3C[C@H]1[C@@H](CO)[C@@H]2Cc1c3n(C)c2ccccc12`, the IC50 (with KB; in assay [1]) was above 25 µg/mL throughout.
As for `C[C@@H]1OC[C@@H]2[C@@H](C[C@H]3c4[nH]c5ccccc5c4C[C@@H]2N3C)[C@H]1CO`, the IC50 (in the assay on KB; in assay [1]) was above 25 µg/mL throughout.
Regarding `C[C@H](O)C1=CN2[C@H]3C[C@H]1[C@@H](CO)[C@@H]2C[C@@]31C(=O)N(C)c2ccccc21`, the IC50 (in the assay with KB; in assay [1]) was above 25 µg/mL each time.
`C[C@@H]1OC[C@@H]2[C@@H](C[C@@H]3N[C@H]2Cc2c3n(C)c3ccccc23)[C@H]1CO`: the IC50 (in the assay with KB; in assay [1]) was above 25 µg/mL throughout.
For `CC(=O)C[C@@H]1C[C@@H]2N3[C@@H](C)OC[C@H]1[C@@H]3C[C@]21C(=O)N(C)c2ccccc21`, the IC50 (in the assay with KB; in assay [1]) was above 25 µg/mL each time.
On to `CC(O)C[C@@H]1C[C@@H]2N3COC[C@H]1[C@@H]3C[C@]21C(=O)N(C)c2ccccc21` (some centres not stated), for which the IC50 (in the assay on KB; in assay [1]) was above 25 µg/mL throughout.
Consider `CC(=O)C1=COC[C@H]2[C@@H]3C[C@]4(C(=O)Nc5ccccc54)[C@H](C[C@@H]12)N3`, for which the IC50 (in the assay on KB; in assay [1]) was above 25 µg/mL each time.
Regarding `C[C@H]1OC[C@@H]2[C@@H](C[C@H]3c4c(c5ccccc5n4C)C[C@@H]2N3C)[C@@H]1C=O`, the IC50 (in the assay on KB; in assay [1]) was above 25 µg/mL each time.
As for `CN1[C@H]2C[C@@H]3[C@@H](CO[C@@]4(C)OC(=O)C[C@@H]34)[C@@H]1Cc1c2n(C)c2ccccc12`, the IC50 (in the assay with KB; in assay [1]) was above 25 µg/mL each time.
For the compound `COc1ccc2c(c1)c1c(n2C)[C@@H]2C[C@H]3C(=O)OC[C@H]3[C@H](C1)N2C`, the IC50 (with KB; in assay [1]) was above 25 µg/mL in each case.
With `C/C=C1\C(=O)OC[C@H]2[C@@H]3Cc4c(n(C)c5ccccc45)[C@H](C[C@@H]12)N3`, the IC50 (in the assay with KB; in assay [1]) was above 25 µg/mL throughout.
Consider `C[C@@H]1OC[C@@H]2[C@@H](C[C@H]3c4c(c5ccccc5n4C)C[C@@H]2N3C)[C@@H]1C=O` [Talcarpine], for which the IC50 (in the assay with KB; in assay [1]) was above 25 µg/mL each time.
